How the values were obtained:
Type in all cases: functional
Rattus norvegicus [1] = assay: Antihyperglycemic activity against streptozotocin-induced Sprague-Dawley albino rat diabetic model assessed as area under the 0 to 5 hrs blood glucose response curve (0-5 hrs AUC) at 25 mg/kg, po after 48 hrs by glucometer
How it was run: (§1)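 Male Sprague–Dawley rats, fasted overnight, received STZ 60 mg/kg ip in 0.1 M citrate pH 4.5. Rats with glucose 140–270 mg/dl at 48 h were used, n = 5 per group. Compound was given at 25 mg/kg orally in 1.0% gum acacia, with vehicle controls, and a sucrose load of 2.5 g/kg followed 30 min later. Glucose was read by glucometer at 1–6 h and 24 h. Percent activity came from AUC versus control, with Dunnett's test.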

Rattus norvegicus [2] = assay: Antihyperglycemic activity against streptozotocin-induced Sprague-Dawley albino rat diabetic model assessed as area under the 0 to 24 hrs blood glucose response curve (0-24 hrs AUC) at 25 mg/kg, po after 48 hrs by glucometer; how it was run: as §1
L6 = assay: Antihyperglycemic activity against rat L6 cells assessed as increase in glucose uptake by liquid scintillation counting; parameters: concentration or dose not given beside the values
How it was run: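 L6 myoblasts were grown in DMEM with 10% FBS, then differentiated into myotubes for 7–8 days in 2% FBS. Myotubes were treated with compound at 10 or 50 µM for 18 h and washed in Krebs–Ringer HEPES. Uptake of 2-deoxy-[3H]-D-glucose (3 µCi, plus 20 µM unlabelled) was measured over 15 min. Non-specific uptake was taken with 10 µM cytochalasin B. Counts (cpm/well) were compared with controls.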

Rattus norvegicus [3] = assay: Antihyperglycemic activity against streptozotocin-induced Sprague-Dawley albino rat diabetic model assessed as reduction in blood glucose at 25 mg/kg, po after 24 hrs; parameters: scale not given: the % may be the effect or the level left; how it was run: as §1

Row | SMILES | Activity (Rattus norvegicus [1]) | Activity (Rattus norvegicus [2]) | Activity (L6) | Activity (Rattus norvegicus [3])
1 | OC[C@H]1O[C@@H](c2c(O)cccc2O)[C@H](O)[C@@H](O)[C@@H]1O | 12.7% | 22.3% |  | 
2 | O=c1cc(-c2ccc(O)c(O)c2)oc2c([C@@H]3O[C@H](CO)[C@@H](O)[C@H](O)[C@H]3O)c(O)ccc12 | 14.3% | 16.1% |  | 
3 | OC[C@H]1O[C@@H](c2c(O)ccc3cc(Cc4ccc(O)cc4)oc23)[C@H](O)[C@@H](O)[C@@H]1O | 9.78% | 11.2% |  | 
4 | O=C1c2ccc(O)c([C@@H]3O[C@H](CO)[C@@H](O)[C@H](O)[C@H]3O)c2OC1(O)Cc1ccc(O)cc1 (stereo not given in full) | 1.99% | 7.9% |  | 
5 | O=C(CC(O)c1ccc(O)c(O)c1)c1ccc(O)c([C@@H]2O[C@H](CO)[C@@H](O)[C@H](O)[C@H]2O)c1O (stereo not given in full) | 20% | 19.5% |  | 
6 | O=C1Oc2c(ccc(O)c2[C@@H]2O[C@H](CO)[C@@H](O)[C@H](O)[C@H]2O)/C1=C\c1ccc(O)cc1 | 17.2% | 29% | 16% | 
7 | O=C1c2c(cc(O)c([C@@H]3O[C@H](CO)[C@@H](O)[C@H](O)[C@H]3O)c2O)OC(c2ccc(O)c(O)c2)C1O (stereo not given in full) | 17.6% | 12.8% | 10.2% | 
8 | O=C1CC(c2ccc(O)cc2)Oc2cc(O)c([C@@H]3O[C@H](CO)[C@@H](O)[C@H](O)[C@H]3O)c(O)c21 (stereo not given in full) | 8.41% | 15.1% | 12.2% | 
9 | O=C1c2c(cc(O)c([C@@H]3O[C@H](CO)[C@@H](O)[C@H](O)[C@H]3O)c2O)OC(c2ccc(O)cc2)C1O (stereo not given in full) | 23.8% | 23.8% |  | 23.8%
10 | COC(=O)c1c(O)c([C@@H]2O[C@H](CO)[C@@H](O)[C@H](O)[C@H]2O)c(O)c([C@@H]2O[C@H](CO)[C@@H](O)[C@H](O)[C@H]2O)c1O | 11.5% | 7.78% | 10.8% | 
11 | CC(=O)c1c(O)cc(O)c([C@@H]2O[C@H](CO)[C@@H](O)[C@H](O)[C@H]2O)c1O | 18% | 20.9% | 15.3% | 
12 | O=C(CCc1ccccc1)c1c(O)cc(O)c([C@@H]2O[C@H](CO)[C@@H](O)[C@H](O)[C@H]2O)c1O | 22.3% | 26.5% | 11.6% | 26.5%
13 | COc1cc(OC)c([C@@H]2O[C@H](CO)[C@@H](O)[C@H](O)[C@H]2O)c(OC)c1C(=O)/C=C/c1ccc(C(C)C)cc1 | 34.9% | 33.6% |  | 33.6%
14 | O=c1c(O)c(-c2ccc(O)cc2)oc2cc(O)c([C@@H]3O[C@H](CO)[C@@H](O)[C@H](O)[C@H]3O)c(O)c12 | 16.7% | 23.5% | 12.2% | 
15 | COC(=O)c1c(O)cc(O)c([C@@H]2O[C@H](CO)[C@@H](O)[C@H](O)[C@H]2O)c1O | 7.27% | 2.9% |  | 
16 | O=c1c(O)c(-c2ccc(O)c(O)c2)oc2cc(O)c([C@@H]3O[C@H](CO)[C@@H](O)[C@H](O)[C@H]3O)c(O)c12 | 15.6% | 8.56% |  | 
17 | CN(C)C(=N)NC(=N)N [METFORMIN] | 27.2% | 24.1% | 19.4% | 

Source: ChEMBL document CHEMBL1641563, “Synthesis and antihyperglycemic activity of phenolic C-glycosides” (2011)
